Source: ChEMBL document CHEMBL2321693, “Optimizing solubility and permeability of a biopharmaceutics classification system (BCS) class 4 antibiotic drug using lipophilic fragments disturbing the crystal lattice” (J Med Chem, 2013)

Experiments:
[1] = Apparent solubility of the compound in fasted state simulated intestinal fluid at pH 6.5 by shake flask method relative to ciprofloxacin; type: physicochemical; settings: simulated gi fluid
Method in brief: (§1)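 Small-scale shake flask. Excess solid in 500 μL medium (n = 3): USP pH 7.4 phosphate buffer, or pH 6.5 phosphate buffer or FaSSIF per Galia. Supernatant assayed by LC-MS/MS.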

[2] = Apparent permeability of the compound from apical to basolateral side in human Caco2 cells at pH 6.5/7.4 by LC-MS/MS analysis; type: ADME, cell-based; settings: Caco-2, pH 6.5
Method in brief: (§2)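 Caco-2 monolayers ([…] cells seeded on polycarbonate inserts, 0.4 μm pores), kept in 90% air/10% CO2. Transport run at 37 °C across a 6.5/7.4 pH gradient, started by adding 10 μM drug to the donor side. Papp = (ΔQ/Δt)/(A·C0), from steady-state flux, filter area and initial donor concentration. LC-MS/MS quantitation. Mean ± SD of triplicates.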

[3] = Apparent permeability of the compound from basolateral to apical side in human Caco2 cells by LC-MS/MS analysis; type: ADME, cell-based; settings: Caco-2; method in brief: as §2
[4] = Efflux ratio of permeability from basolateral to apical side to apical to basolateral side in human Caco2 cells; type: ADME, cell-based; settings: Caco-2
[5] = Apparent solubility of the compound in phosphate buffer at pH 6.5 by shake flask method relative to ciprofloxacin; type: physicochemical; method in brief: as §1
[6] = Apparent solubility of the compound in phosphate buffer at pH 7.4 by shake flask method relative to ciprofloxacin; type: physicochemical; method in brief: as §1

Row | SMILES | fold change (FC) [1] | Papp A→B [2] | Papp B→A [3] | efflux ratio [4] | fold change (FC) [5] | fold change (FC) [6]
1 | COC(=O)c1cn(C2CC2)c2cc(N3CCNCC3)c(F)cc2c1=O | 111 | 1.01 ×10⁻⁶ cm/s | 19.7 ×10⁻⁶ cm/s | 19 | 66 | 48
2 | CC(C)OC(=O)c1cn(C2CC2)c2cc(N3CCNCC3)c(F)cc2c1=O | 0.5 | 4.69 ×10⁻⁶ cm/s | 35.2 ×10⁻⁶ cm/s | 7 | 0.5 | 0.5
3 | CCCOC(=O)c1cn(C2CC2)c2cc(N3CCNCC3)c(F)cc2c1=O | 0.5 | 0.43 ×10⁻⁶ cm/s | 62.8 ×10⁻⁶ cm/s | 146 | 0.5 | 0.5
4 | CCCCOC(=O)c1cn(C2CC2)c2cc(N3CCNCC3)c(F)cc2c1=O | 10 | 4.95 ×10⁻⁶ cm/s | 65.9 ×10⁻⁶ cm/s | 13 | 27 | 4
5 | CCCCCCOC(=O)c1cn(C2CC2)c2cc(N3CCNCC3)c(F)cc2c1=O | – | 13.9 ×10⁻⁶ cm/s | 264 ×10⁻⁶ cm/s | 19 | – | –
6 | O=C(OCc1ccccc1)c1cn(C2CC2)c2cc(N3CCNCC3)c(F)cc2c1=O | – | 6.42 ×10⁻⁶ cm/s | 116 ×10⁻⁶ cm/s | 18 | – | –
7 | CCOC(=O)c1cn(C2CC2)c2cc(N3CCNCC3)c(F)cc2c1=O [CIPROFLOXACIN ETHYL ESTER] | 2 | 3.45 ×10⁻⁶ cm/s | 24.3 ×10⁻⁶ cm/s | 7 | 2 | 2
